This is a sample that favours compounds with a hit; in the whole collection about 1.7% have one here.
HNF4A DNA FP: change in binding of human HNF4 alpha to DNA | P41235 | HNF4a-FITC DNA binding, fluorescence polarization, 1 h | activity change, % at 10 µM | 360,000 tested, 0.3% active | AID 1224865; in the data active = activity change above about 30%, passing the limit was not always enough
Rpn11 inh: Rpn11 (human) deubiquitinase inhibition | 360,000 tested, 0.59% active | human 26S proteasome, Ub4-pepOG fluorescence polarization; 20S core pre-blocked with epoxomicin | inhibition, % at 20 µM | O00487;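 active = inhibition at 20 µM, scaled to each plate's controls, above about 33%, limit read from the data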
Target sequence (O00487 whole entry, looked up): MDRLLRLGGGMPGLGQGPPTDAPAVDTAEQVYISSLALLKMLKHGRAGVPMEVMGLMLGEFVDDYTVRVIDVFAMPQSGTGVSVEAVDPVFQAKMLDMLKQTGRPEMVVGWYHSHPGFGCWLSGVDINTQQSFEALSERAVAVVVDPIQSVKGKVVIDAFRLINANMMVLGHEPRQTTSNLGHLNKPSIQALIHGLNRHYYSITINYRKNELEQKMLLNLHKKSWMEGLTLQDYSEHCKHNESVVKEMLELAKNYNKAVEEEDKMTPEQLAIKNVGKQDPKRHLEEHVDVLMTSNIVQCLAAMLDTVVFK
CSN inh: blocks human CSN-mediated cullin deneddylation. Q92905. Purified CSN, SCF-Nedd8-OG deneddylation, fluorescence polarization. inhibition, % at 12.5 µM. 360,000 tested, 0.38% active. AID 651999;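 active = pattern-corrected inhibition above about 35%, with an unprinted fluorescence ratio check between 0.5 and 1.5, limit read from the data, passing the limit was not always enough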;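 also: 0% = enzyme with substrate and 100% = substrate without enzyme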
Target sequence (Q92905 whole entry, looked up, one chain of several): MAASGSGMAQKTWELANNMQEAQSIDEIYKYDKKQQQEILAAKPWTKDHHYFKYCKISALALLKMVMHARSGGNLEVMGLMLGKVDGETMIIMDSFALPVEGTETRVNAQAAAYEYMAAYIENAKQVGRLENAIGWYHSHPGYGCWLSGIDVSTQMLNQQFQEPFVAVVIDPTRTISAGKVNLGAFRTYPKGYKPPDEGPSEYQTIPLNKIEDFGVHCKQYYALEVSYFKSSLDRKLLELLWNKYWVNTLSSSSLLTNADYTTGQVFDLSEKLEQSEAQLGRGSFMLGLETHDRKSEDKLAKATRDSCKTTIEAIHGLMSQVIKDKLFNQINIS
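Assay system: purified human Csn5 enzyme expressed in HEK293T cells; Input: 0.24 nM Csn5 enzyme, final concentration; Reagent: 10 nM SCFSkp2-Nedd8OG; Compound dosing: 12.5 µM single point; Times: reaction 90 min, room temperature; Technique: fluorescence polarization readout.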
TPT1 inh: C. albicans TPT1 enzyme inhibition. recombinant caTPT1, FP RNA substrate dephosphorylation. inhibition, % at 5 µM. 300,000 tested, 0.81% active. AID 1962;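 active = inhibition above the mean of all tested compounds plus 3 SD, set per screening campaign, cut at about 24% in these data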;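 also: plate controls were DMSO alone for no effect and ferristatin control at 100 nM for full effect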
IDE cell activ: boosts human insulin-degrading enzyme activity in HEK cells; 340,000 tested, 0.073% active; P14735; FAbeta-B cleavage, fluorescence polarization; 0% vehicle, 100% cell-free pure enzyme wells; activation, % at 5.96 µM;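 active = activation above the mean of all tested compounds plus 3 SD, set per screening campaign, cut at about 17% in these data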
IDE cell inh: cellular human IDE inhibition. HEK cells, FAbetaB cleavage, fluorescence polarization. inhibition, % at 5.59 µM. AID 434962. P14735. 320,000 tested, 0.41% active;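 active = percent inhibition above the average of all tested compounds plus 3 SD, set per screening campaign, cut at about 16% in these data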;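 also: IDE supplied by intact live HEK cells; FP after avidin binding of uncleaved biotin substrate so inhibition keeps polarization high; 0% = DMSO wells and 100% = 60 µM reference IDE inhibitor Ii1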
Numbers without * were called inactive.

Cc1ccc(-c2nc3s/c(=C\c4ccco4)c(=O)n3n2)cc1 was read as HNF4A DNA FP -9.7, Rpn11 inh 8.4, CSN inh 38.4*, TPT1 inh 3.5, IDE cell activ 1.9 and IDE cell inh -0.5.
COC(=O)c1cc(S(=O)(=O)N2c3ccccc3CC2C)cn1C (stereo not given) was read as HNF4A DNA FP 1.8, Rpn11 inh -0.7, CSN inh 37.8*, TPT1 inh 0.4, IDE cell activ 0.7 and IDE cell inh 2.0.
`Cc1ccc(S(=O)(=O)NC(CC(=O)NCC2CCCO2)c2ccccc2)cc1` (stereo not given) gave HNF4A DNA FP 1.4, Rpn11 inh -0.6, CSN inh 7.5, TPT1 inh -4.4, IDE cell activ 4.0 and IDE cell inh 1.2.
CC1Cc2ccccc2N1S(=O)(=O)c1cccs1 (stereo not given) was read as HNF4A DNA FP 114.7*, CSN inh 57.5*, TPT1 inh 4.1, IDE cell activ 0.7 and IDE cell inh 7.0.
CCN=C1NN=C(c2ccc(C)cc2)CS1 was read as HNF4A DNA FP 14.4, Rpn11 inh 40.9*, CSN inh 2.7, TPT1 inh 19.6, IDE cell activ 0.5 and IDE cell inh -1.4.
`FC(F)(F)c1ccc(N2CCOCC2)c(Nc2nc3ccccc3n3cnnc23)c1` gave HNF4A DNA FP 29.8*, Rpn11 inh 1.7, CSN inh 4.7, TPT1 inh 0.2, IDE cell activ 1.6 and IDE cell inh 6.3.
For Cc1ccc2nc(Nc3nc(-c4ccccc4)cc(=O)[nH]3)nc(C)c2c1 the results were HNF4A DNA FP 1.9, Rpn11 inh 5.9, CSN inh 12.5, TPT1 inh -1.2, IDE cell activ 5.7 and IDE cell inh 5.7.
Screening O=C(Nc1ccc(C(F)(F)F)cc1)N1CCN(c2ccnc3cc(Cl)ccc23)CC1 returned HNF4A DNA FP 2.1, Rpn11 inh 5.3, CSN inh -8.6, TPT1 inh -2.3 and IDE cell inh 30.0*.
CCOC(=O)c1c(C)[nH]c(C)c1S(=O)(=O)N(C)CC(=O)NCc1ccc(F)cc1 was read as HNF4A DNA FP 1.2, Rpn11 inh -4.7, CSN inh 3.1, TPT1 inh 1.9, IDE cell activ 1.1 and IDE cell inh 4.6.
Screening CCOC(=O)C1=C(c2ccccc2)N=c2sc(=Cc3cc(OC)c(OC)c(OC)c3)c(=O)n2C1c1cccs1 (stereo not given) returned HNF4A DNA FP -0.3, Rpn11 inh 17.7 and CSN inh 1.9.
For CCOC(=O)N1CCN(C(=O)/C(=C/c2ccc(N(C)C)cc2)NC(=O)c2ccccc2)CC1 the results were HNF4A DNA FP -3.4, Rpn11 inh 13.1, CSN inh 3.7, IDE cell activ 3.7 and IDE cell inh 0.3.
`O=C(O)C1CCC(=O)N1C(=O)OCc1ccccc1` (stereo not given) gave HNF4A DNA FP 0.1, Rpn11 inh 7.8, CSN inh -1.8, TPT1 inh 0.6, IDE cell activ 1.5 and IDE cell inh -3.0.
Screening CN(C)c1ccc(/C=C/c2cc[n+]([O-])cc2)cc1 returned TPT1 inh -11.3 and IDE cell inh 22.1*.
Screening O=C(O)c1ccc2c(c1)C(=O)N(c1cccc(C(=O)/C=C/c3ccccc3)c1)C2=O returned HNF4A DNA FP -3.6, Rpn11 inh 8.0, CSN inh 44.7*, TPT1 inh -1.2, IDE cell activ 4.7 and IDE cell inh -1.6.
For COc1ccc(/C=C2\SC(=O)N(CCNC(=O)C3CCN(S(=O)(=O)c4cccs4)CC3)C2=O)cc1 the results were HNF4A DNA FP 31.0*, Rpn11 inh -16.0, CSN inh -4.5, TPT1 inh -3.0, IDE cell activ 2.9 and IDE cell inh 6.6.
Screening N=c1n(Cc2ccccc2Cl)c2ccccc2n1CC(O)c1ccco1 (stereo not given) returned HNF4A DNA FP 61.1*, Rpn11 inh -8.7, CSN inh -1.2, TPT1 inh 5.7, IDE cell activ 6.8 and IDE cell inh 2.0.
Screening S=c1[nH]nc(-c2ccco2)n1/N=C/C=C/c1ccco1 returned HNF4A DNA FP -16.2, Rpn11 inh -0.3, CSN inh 38.2*, TPT1 inh -0.3, IDE cell activ -3.4 and IDE cell inh 0.4.
Screening COc1cccc(NC(=O)COc2nc3ccccc3nc2C)c1 returned HNF4A DNA FP 4.2, Rpn11 inh 21.0, CSN inh -1.1, TPT1 inh 15.9, IDE cell activ -2.4 and IDE cell inh 0.5.
Cc1cccn2c(=O)c3cc(C(=O)NC(C)C)c(=N)n(Cc4ccncc4)c3nc12 was read as HNF4A DNA FP 51.6*, Rpn11 inh -0.5, CSN inh 2.6, TPT1 inh -3.8, IDE cell activ 0.4 and IDE cell inh 4.0.
Screening CC(=O)Nc1ccc(S(=O)(=O)N2CCSc3ccccc32)cc1 returned HNF4A DNA FP 5.8, Rpn11 inh 3.8, CSN inh -5.3, IDE cell activ 1.0 and IDE cell inh 5.2.
For O=C(COC(=O)c1ccc(S(=O)(=O)N2CCCCC2)cc1)NC1CCCCC1 the results were HNF4A DNA FP 0.8, Rpn11 inh 1.5 and CSN inh -1.0.
`N#Cc1sc2nc(-c3ccccc3)cc(-c3ccco3)c2c1N` gave HNF4A DNA FP 10.6, Rpn11 inh 13.7, CSN inh 40.1*, TPT1 inh 10.4, IDE cell activ -4.7 and IDE cell inh -1.7.
Screening COc1ccc(Cn2c(SCc3cc(C)ccc3C)nc3cc(OC)c(OC)cc3c2=N)cc1 returned HNF4A DNA FP 4.9, Rpn11 inh 12.0, CSN inh 3.6, TPT1 inh 0.5, IDE cell activ 26.6* and IDE cell inh 0.8.
For CCN1C(=O)S/C(=C/c2ccc(Sc3nc4ccccc4[nH]3)o2)C1=O the results were HNF4A DNA FP 102.2*, Rpn11 inh 20.9, CSN inh 10.3, TPT1 inh 0.1, IDE cell activ -2.9 and IDE cell inh 5.3.
For Nc1nc(COC(=O)CCC(=O)c2ccccc2)nc(Nc2ccccc2)n1 the results were HNF4A DNA FP 30.3, Rpn11 inh 7.4, CSN inh 105.5* and IDE cell activ -3.0.
CC(C)C(=O)Nc1ccc(-c2ccc3nncn3n2)cc1 was read as HNF4A DNA FP -0.8, Rpn11 inh 3.7, CSN inh 0.9, TPT1 inh -0.1, IDE cell activ 5.9 and IDE cell inh 7.7.
Screening COC(=O)C1Cc2ccccc2CN1C(=O)CCl (stereo not given) returned HNF4A DNA FP -6.2, Rpn11 inh -2.1, CSN inh 2.3, TPT1 inh -2.2, IDE cell activ 6.2 and IDE cell inh -0.7.
For COc1ccc(/C=C/C(=O)NC(=S)Nc2ccc(S(=O)(=O)Nc3ccc(OC)nn3)cc2)cc1 the results were HNF4A DNA FP -1.2, Rpn11 inh 6.3, CSN inh 0.3, TPT1 inh -3.7, IDE cell activ -4.7 and IDE cell inh 2.2.
For Cc1ccc(NC(=O)COC(=O)C2CC(=O)N(Cc3ccccc3)C2)cc1F (stereo not given) the results were HNF4A DNA FP 2.7, Rpn11 inh -4.7, CSN inh 6.7, TPT1 inh 2.2, IDE cell activ -1.1 and IDE cell inh -5.4.
